Results published in ChEMBL document CHEMBL1139681, “Discovery of orally active butyrolactam 11beta-HSD1 inhibitors” (Bioorg Med Chem Lett, 2006).

How the values were obtained:
Mus musculus [1] = assay: Lowering of plasma insulin level in DIO C57BL/6J mouse at 5 mg/kg, po after 4 hr fasting; type: functional
Procedure, shortened: (§1)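 Male C57BL/6J mice (5–6 weeks at purchase) made obese on high-fat diet, group-housed, 12 h light/dark cycle. Conditioned to oral gavage beforehand; assigned to groups of equal mean body weight. Dosed po bid (08:00, 15:00) in 1% Tween 80 in water, 4 ml/kg, for 14 days; lean and high-fat vehicle controls. Plasma analytes measured after 4 h fast; Dunnett's test.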

Mus musculus [2] = assay: Effect on plasma triglyceride level in DIO C57BL/6J mouse at 5 mg/kg, po after 4hrs fasting; type: functional; procedure, shortened: as §1
Mus musculus [3] = assay: Lowering of plasma glucose level in DIO C57BL/6J mouse at 5 mg/kg, po after 4 hr fasting; type: functional; procedure, shortened: as §1
Mus musculus [4] = assay: Effect on body weight in DIO C57BL/6J mouse at 5 mg/kg, po; type: functional; procedure, shortened: as §1
[5] = target: T1, 11-beta-hydroxysteroid dehydrogenase type 2 (Homo sapiens, UniProt P80365); assay: Inhibition of human 11beta-HSD2
T1 sequence (P80365 whole entry): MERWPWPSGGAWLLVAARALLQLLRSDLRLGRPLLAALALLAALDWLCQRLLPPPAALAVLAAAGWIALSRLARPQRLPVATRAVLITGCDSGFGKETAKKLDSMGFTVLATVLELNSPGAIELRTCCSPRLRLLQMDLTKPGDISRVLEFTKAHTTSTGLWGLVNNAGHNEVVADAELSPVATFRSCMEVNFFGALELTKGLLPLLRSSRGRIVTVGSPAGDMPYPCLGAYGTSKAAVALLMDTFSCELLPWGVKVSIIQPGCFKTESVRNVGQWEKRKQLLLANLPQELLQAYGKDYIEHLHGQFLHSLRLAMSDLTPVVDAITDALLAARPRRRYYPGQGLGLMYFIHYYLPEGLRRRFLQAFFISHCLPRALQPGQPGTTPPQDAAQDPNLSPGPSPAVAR

[6] = target: T2, 11-beta-hydroxysteroid dehydrogenase 1 (Homo sapiens, UniProt P28845); assay: Inhibition of human 11beta-HSD1
[7] = target: T3, 11-beta-hydroxysteroid dehydrogenase type 2 (Mus musculus, UniProt P51661); assay: Inhibition of mouse 11beta-HSD2
T3 sequence (P51661 whole entry): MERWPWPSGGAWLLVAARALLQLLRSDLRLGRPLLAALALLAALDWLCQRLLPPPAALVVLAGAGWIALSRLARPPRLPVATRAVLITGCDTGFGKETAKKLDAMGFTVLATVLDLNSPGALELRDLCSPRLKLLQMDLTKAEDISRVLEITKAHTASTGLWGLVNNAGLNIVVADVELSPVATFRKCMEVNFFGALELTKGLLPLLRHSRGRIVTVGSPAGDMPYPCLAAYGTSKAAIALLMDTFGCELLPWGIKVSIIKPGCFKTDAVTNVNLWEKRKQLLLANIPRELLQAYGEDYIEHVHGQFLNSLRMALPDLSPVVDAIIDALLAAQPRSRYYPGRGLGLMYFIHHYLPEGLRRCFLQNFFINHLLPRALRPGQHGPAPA

[8] = target: T2, 11-beta-hydroxysteroid dehydrogenase 1; assay: Inhibition of human 11beta-HSD1 expressed in HEK293 cells; type: cell-based
[9] = target: 11-beta-hydroxysteroid dehydrogenase 1 (Mus musculus, UniProt P50172); assay: Inhibition of mouse 11beta-HSD1
[10] = Stability in mouse liver microsomes after 30 min; type: ADME, Microsome; settings: for remaining at 0.5 h: liver microsomes, read-out: Stability
Procedure, shortened: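 Percent parent remaining after a 30-min incubation with mouse liver microsomes.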

Mus musculus [11] = assay: Lowering of plasma insulin level in DIO C57BL/6J mouse at 30 mg/kg, po after 4hrs fasting; type: functional; procedure, shortened: as §1
Mus musculus [12] = assay: Effect on body weight in DIO C57BL/6J mouse at 30 mg/kg, po; type: functional; procedure, shortened: as §1
Mus musculus [13] = assay: Lowering of plasma glucose level in DIO C57BL/6J mouse at 30 mg/kg, po after 4 hr fasting; type: functional; procedure, shortened: as §1
Mus musculus [14] = assay: Effect on plasma triglyceride level in DIO C57BL/6J mouse at 30 mg/kg, po after 4 hr fasting; type: functional; procedure, shortened: as §1
[15] = Half life in mouse at 5 mg/kg, iv and 10 mg/kg, po; type: ADME, organism-based; settings: in vivo
Procedure, shortened: (§2)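 Mouse PK; parameters derived from iv dosing at 5 mg/kg and oral (po) dosing at 10 mg/kg.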

[16] = target: 11-beta-hydroxysteroid dehydrogenase 1 (Mus musculus) (UniProt P50172); assay: Inhibition of DIO mouse liver 11beta-HSD1at 30 mg/kg, po after 7 hrs; type: organism-based; design: dose 30 mg/kg; settings: at 30 mg/kg
Procedure, shortened: (§3)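 DIO mice given a single 30 mpk dose; 11β-HSD1 inhibition in liver and fat measured ex vivo at 1, 7 and 16 h post-dose.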

[17] = Bioavailability in mouse at 5 mg/kg, iv and 10 mg/kg, po; type: ADME, organism-based; settings: in vivo; procedure, shortened: as §2
[18] = target: 11-beta-hydroxysteroid dehydrogenase 1 (Mus musculus) (UniProt P50172); assay: Inhibition of DIO mouse epididymal fat pad 11beta-HSD1 at 30 mg/kg, po after 7 hrs; type: organism-based; design: dose 30 mg/kg; procedure, shortened: as §3
[19] = target: 11-beta-hydroxysteroid dehydrogenase 1 (Mus musculus) (UniProt P50172); assay: Inhibition of DIO mouse liver 11beta-HSD1at 30 mg/kg, po after 1 hr; type: organism-based; design: dose 30 mg/kg; settings: at 30 mg/kg; procedure, shortened: as §3
[20] = target: 11-beta-hydroxysteroid dehydrogenase 1 (Mus musculus) (UniProt P50172); assay: Inhibition of DIO mouse epididymal fat pad 11beta-HSD1 at 30 mg/kg, po after 16 hrs; type: organism-based; design: dose 30 mg/kg; procedure, shortened: as §3
[21] = Plasma clearance in mouse at 5 mg/kg, iv and 10 mg/kg, po; type: ADME, organism-based; procedure, shortened: as §2
[22] = target: 11-beta-hydroxysteroid dehydrogenase 1 (Mus musculus) (UniProt P50172); assay: Inhibition of DIO mouse liver 11beta-HSD1at 30 mg/kg, po after 16 hrs; type: organism-based; design: dose 30 mg/kg; settings: at 30 mg/kg; procedure, shortened: as §3
[23] = target: 11-beta-hydroxysteroid dehydrogenase 1 (Mus musculus) (UniProt P50172); assay: Inhibition of DIO mouse epididymal fat pad 11beta-HSD1 at 30 mg/kg, po after 1 hr; type: organism-based; design: dose 30 mg/kg; procedure, shortened: as §3

T2 sequence (P28845 whole entry): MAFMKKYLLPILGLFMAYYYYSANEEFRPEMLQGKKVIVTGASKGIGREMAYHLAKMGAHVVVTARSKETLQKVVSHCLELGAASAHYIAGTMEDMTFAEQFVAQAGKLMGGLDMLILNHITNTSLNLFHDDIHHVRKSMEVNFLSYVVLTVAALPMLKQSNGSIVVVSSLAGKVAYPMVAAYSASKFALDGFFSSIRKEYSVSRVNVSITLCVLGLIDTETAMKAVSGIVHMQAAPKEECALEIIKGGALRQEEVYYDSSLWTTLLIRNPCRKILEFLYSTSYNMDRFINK
11-beta-hydroxysteroid dehydrogenase 1 (Mus musculus, UniProt P50172), sequence (P50172 whole entry): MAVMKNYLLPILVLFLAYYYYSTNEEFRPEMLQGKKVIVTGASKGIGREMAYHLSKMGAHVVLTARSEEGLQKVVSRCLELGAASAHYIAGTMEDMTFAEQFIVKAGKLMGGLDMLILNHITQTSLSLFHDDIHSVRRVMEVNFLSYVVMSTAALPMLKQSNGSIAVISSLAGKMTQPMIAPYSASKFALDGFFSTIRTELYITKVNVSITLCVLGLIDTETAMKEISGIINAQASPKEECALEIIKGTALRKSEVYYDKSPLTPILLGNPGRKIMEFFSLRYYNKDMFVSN
11-beta-hydroxysteroid dehydrogenase 1 (Mus musculus), sequence (P50172 whole entry, looked up): as the sequence (P50172 whole entry) above

| Structure (SMILES) | IC50 [5] | IC50 [6] | IC50 [7] | IC50 [8] | remaining at 0.5 h [10] | IC50 [9] | further results |
| --- | --- | --- | --- | --- | --- | --- | --- |
| CN(CCOc1ccc(CC2SC(=O)NC2=O)cc1)c1ccccn1 (centres undefined) [ROSIGLITAZONE] | – | – | – | – | – | – | Activity (Mus musculus [1]): 0.97 ng/mL; Activity (Mus musculus [2]): 50.8 mg/dL; Activity (Mus musculus [3]): 143.4 mg/dL; Activity (Mus musculus [4]): 41.6 g |
| O=C1C(Cc2ccccc2)CCN1C1C2CC3CC(C2)CC1C3 (centres undefined) | > 10000 nM | 64 nM | – | – | – | – | – |
| CCOC(=O)[C@H]1[C@@H]2CCC(N3CC(COc4ccc(C#N)cn4)C(C)(C)C3=O)CC[C@@H]21 (some centres undefined) | > 30000 nM | – | > 100000 nM | 518 nM | – | – | Ki [9]: 260 nM; Ki [6]: 50 nM |
| CC1(C)C(=O)N(C2CCCN(C(N)=O)CC2)CC1COc1ccc(C#N)cn1 (centres undefined) | – | – | – | – | – | – | Ki [9]: 250 nM; Ki [6]: 190 nM |
| CC1(C)C(=O)N([C@H]2C3CC4CC2C[C@](C(N)=O)(C4)C3)CC1COc1ccc(-n2ccnc2)cc1 (some centres undefined) | 1800 nM | 76 nM | 14000 nM | 28 nM | 28% | 41 nM | – |
| O=C1C(Cc2ccccc2)CCN1[C@H]1C2CC3CC1C[C@](O)(C3)C2 (some centres undefined) | > 10000 nM | 832 nM | – | – | – | – | – |
| CC#C[C@]1(O)CC[C@H]2[C@@H]3CCC4=CC(=O)CCC4=C3[C@@H](c3ccc(N(C)C)cc3)C[C@@]21C [MIFEPRISTONE] | – | – | – | – | – | – | Activity (Mus musculus [11]): 1.5 ng/mL; Activity (Mus musculus [12]): 39.5 g; Activity (Mus musculus [13]): 147.5 mg/dL; Activity (Mus musculus [14]): 43.2 mg/dL |
| CC1(C)C(=O)N([C@H]2C3CC4CC2C[C@](C(=N)N)(C4)C3)CC1COc1ccc(C(F)(F)F)cn1 (some centres undefined) | – | – | > 100000 nM | – | 100% | 110 nM | – |
| NC(=O)[C@]12CC3CC(C1)[C@@H](N1CCC(Cc4ccccc4)C1=O)C(C3)C2 (some centres undefined) | > 30000 nM | 35 nM | – | – | – | – | – |
| CC1(C)C(=O)N([C@H]2C3CC4CC2C[C@](C(N)=O)(C4)C3)CC1COc1ccc(C#N)cn1 (some centres undefined) | – | – | 10000 nM | – | 97% | 2 nM | half-life [15]: 1.3 h; Activity (Mus musculus [11]): 1.31 ng/mL; Activity (Mus musculus [12]): 40.7 g; inhibition [16]: 94%; bioavailability [17]: 76.6%; inhibition [18]: 71%; Activity (Mus musculus [13]): 164.7 mg/dL; inhibition [19]: 99%; inhibition [20]: 46%; clearance [21]: 33.3 mL/min/kg; inhibition [22]: 67%; Activity (Mus musculus [14]): 33.3 mg/dL |
| CC1(C)C(=O)N([C@H]2C3CCCC2C[C@@H](C(N)=O)C3)CC1COc1ccc(C#N)cn1 (stereo in doubt; 31) [listing 1 of 2 here] | 15000 nM | 7 nM | > 50000 nM | 39 nM | – | 3 nM | half-life [15]: 1.3 h; Stability ([10]; microsomes, 0.5 h): 88%; bioavailability [17]: 63.9%; clearance [21]: 23.3 mL/min/kg |
| CC1(C)C(=O)N([C@H]2C3CCCC2C[C@H](C(N)=O)C3)CC1COc1ccc(C#N)cn1 (some centres undefined) | > 100000 nM | – | > 100000 nM | 510 nM | 12% | – | Ki [9]: 17 nM; Ki [6]: 29 nM |
| CC1(C)C(=O)N([C@H]2C3CC4CC2C[C@](C(N)=O)(C4)C3)CC1COc1ccc(-n2cncn2)cc1 (some centres undefined) | 1600 nM | 41 nM | 8000 nM | 43 nM | – | 32 nM | – |
| CC1(C)C(=O)N([C@H]2C3CCCC2C[C@@H](C(N)=O)C3)CC1COc1ccc(C#N)cn1 (stereo in doubt; 32) | 22000 nM | 5 nM | 100000 nM | 46 nM | 92% | 9 nM | – |
| C[C@H]1C(=O)N(C2CCCCCC2)C[C@@H]1COc1ccc(C#N)cn1 | – | – | – | – | – | 75 nM | – |
| CC1(C)C(=O)N(C23CCC(C(N)=O)(CC2)CC3)CC1COc1ccc(C#N)cn1 (centres undefined) | – | – | 100000 nM | – | 91% | 10 nM | – |
| CC1(C)C(=O)N([C@H]2C3CC4CC2C[C@](C(=N)NO)(C4)C3)CC1COc1ccc(C(F)(F)F)cn1 (some centres undefined) | – | – | 60000 nM | – | 67% | 14 nM | – |
| CC1(C)C(=O)N([C@H]2C3CCCC2C[C@@H](C(N)=O)C3)CC1COc1ccc(C#N)cn1 (stereo in doubt; 31) [listing 2 of 2 here] | – | – | – | – | – | – | inhibition [16]: 33%; inhibition [23]: 68%; inhibition [18]: 30%; inhibition [19]: 73%; inhibition [20]: 17%; inhibition [22]: 14% |
| CC1(C)C(=O)N(C2CCCCCC2)CC1COc1ccc(C#N)cn1 (centres undefined) | – | – | 100000 nM | – | – | 62 nM | – |
| O=C1C(Cc2ccccc2)CCN1C1CCCCC1 (centres undefined) | > 10000 nM | 107 nM | – | – | – | – | – |
| CC1(C)C(=O)N([C@H]2C3CC4CC2C[C@](c2nnn[nH]2)(C4)C3)CC1COc1ccc(C(F)(F)F)cn1 (some centres undefined) | 630 nM | 310 nM | 1600 nM | 230 nM | – | 430 nM | – |
| N#Cc1ccc(OCC2CC(=O)N(C3CCCCCC3)C2)nc1 (centres undefined) | – | – | – | – | – | 10000 nM | – |
